H69AR inhibit = proliferation blockers of H69AR lung cancer cells, primary screen, cell-based, human, 86K library | H69AR lung tumor viability, ATP luminescence, 72 h; hits give low values | viability, % at 10 µM | actives 6% (n = 85,000);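 active means viability at or below 40%; inactive means viability above 40%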;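 further: multidrug resistant small cell line overexpressing MRP-1 efflux transporter; 100% = mean luminescence of untreated control wells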
HUVEC inhibit = inhibitors of HUVEC proliferation, primary screen, cell-based, 384-well | actives 1.1% (n = 86,000) | viability, % at 10 µM (by protocol) | CellTiter-Glo luminescence, 72 h; hits give low values | AID 648, 2007;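 active means viability at or below 30%; inactive means viability above 30%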;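 further: 100% = median luminescence of DMSO-only cell control wells on each plate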
Lung fibro prol = antiproliferative effect on LL 47 fibroblasts – human, LL 47 cells, CellTiter-Glo luminescence, primary screen; LL 47 human lung fibroblast viability, ATP luminescence; hits give low values; AID 719, 2007; actives 1.1% (n = 85,000); viability, % at 10 µM;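 active means viability at or below 50% in the single dose screen; inactive means viability above 50%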;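 further: compound exposure lasted 72 h before the ATP readout; 100% = median luminescence of untreated cell-only wells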
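Material: human LL 47 lung fibroblast cells; quantity: 1,150 cells/well; medium: IMEM plus 15% FBS; doses: 0.1% DMSO in all compound wells; timing: overnight attachment after seeding, then 72 h compound exposure at 37 °C; detection: CellTiter-Glo luminescence; measure: % viability of median cell-only signal; controls: cell-only wells, no compound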
PTEN del growth = growth suppression of PTEN-null HCT116, primary screen, cell-based, CellTiter-Glo | HCT116 PTEN-null viability, 60 h; hits give low values | viability, % at 10 µM | actives 1.2% (n = 140,000);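 active means viability at or below a set limit, 4 SD under the median of all tested compounds, cut at about 3.7% in these data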;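 further: PTEN knockout HCT116 line with beta catenin targeted HCT116 as companion control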
HCT116 bCat-KO = primary screen for growth suppressors in beta-catenin knockout HCT116 cells (colon tumor, human); HCT116 beta-catenin knockout viability, CellTiter-Glo, 60 h; hits give low values; viability, % at 10 µM; actives 1.5% (n = 140,000); AID 818, 2007;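 active means viability at or under a set limit, the compound median less 4 SD, cut at about 6% in these data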;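 further: 0% = Hyamine 1622 control at 20 µM and 100% = untreated cell control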
An asterisk follows results filed as active; nt = no result given. This is one part of a sample in which hits are shown more often than they occur.

SMILES	H69AR inhibit	HUVEC inhibit	Lung fibro prol	PTEN del growth	HCT116 bCat-KO
CCn1cc(C(=O)NCc2ccc3c(c2)OCO3)c(=O)c2cc(S(=O)(=O)N3CCOCC3)ccc21	56.5	86.6	89.7	84.9	89.9
c1ccc(CCNc2ncnc3scc(C4COc5ccccc5O4)c23)cc1 (stereo not drawn)	28.2*	87.4	97.0	50.1	54.9
COC(=O)[C@@H](NC(=O)O[C@@H]1C(=O)c2cc(Br)ccc2O[C@H]1c1cccc(OC)c1)C(C)C	nt	nt	nt	85.0	88.1
COC(=O)c1ccc(CC(=O)c2nc3ccccc3s2)cc1	nt	nt	nt	87.7	88.7
O=C1CC(Sc2nnc(-c3ccccc3)o2)C(=O)N1c1ccccc1 (stereo not drawn)	1.8*	106.4	90.3	115.8	96.5
Cc1cc(C)c(-n2nnnc2SC(C)C)c(C)c1	nt	nt	nt	99.5	94.3
CCn1c(NC(=O)Nc2ccccc2OC)nc2ccccc21	36.2*	90.2	94.9	82.3	87.6
O=C(COC(=O)c1ccccc1)Nc1ccccc1N1CCOCC1	83.5	96.2	97.5	92.0	93.4
COc1cccc(/C=N/Nc2nc(Nc3ccccc3)nc(-n3nc(C)cc3C)n2)c1O	nt	nt	nt	2.0*	2.8*
O=C(/C=C/c1cccs1)Nc1ccc(Br)cn1	nt	nt	nt	11.0	12.8
Cc1ccc(C(C(=O)NCc2ccccc2)N(C(=O)c2csnn2)c2cccc3ccccc23)o1 (stereo not drawn)	62.1	95.4	95.0	72.2	80.6
COc1ccc(C2N(C(=O)CN3CCOCC3)CCN2S(=O)(=O)c2ccccc2)cc1 (stereo not drawn)	22.0*	87.2	nt	92.9	81.1
Cc1ccc(CN(CC(=O)NC2CCCC2)C(=O)CSc2nnc(COc3ccccc3)o2)cc1	16.5*	48.5	85.7	83.2	90.8
Nc1nc(CSCCO)nc(Nc2ccc(F)cc2)n1	99.5	101.0	96.6	95.7	96.8
CCn1c(SCC(=O)N2CCC(C(N)=O)(N3CCCCC3)CC2)nc2ccccc2c1=O	9.0*	80.6	90.0	nt	nt
COc1ccc(NC(=O)Cn2nnc(-c3ccccc3F)n2)cc1Cl	88.9	90.7	95.3	96.5	101.6
COc1ccc(C2SCCN2C(=S)Nc2cccc(Cl)c2)cc1 (stereo not drawn)	nt	nt	nt	85.8	88.1
Cc1ccc(C)c(NC(=S)NC(NC(=O)Cc2cccc3ccccc23)C(Cl)(Cl)Cl)c1 (stereo not drawn)	2.3*	4.3*	4.4*	2.6*	17.1
COc1cc(/C=C(\C#N)C(=O)NC2CCCCC2C)ccc1OS(=O)(=O)c1ccc(C)cc1 (stereo not drawn)	nt	nt	nt	1.0*	0.8*
CCOC(=O)c1[nH]c2c(c1C)C(=O)CC(c1ccc(F)cc1)C2 (stereo not drawn)	99.8	54.3	57.8	13.2	12.9
O=C(Cc1ccc(Cl)cc1Cl)Nc1cccc(S(=O)(=O)Nc2ccccc2F)c1	nt	nt	nt	85.8	91.1
CC(=O)Cc1nsc(NC(=O)c2ccc(-c3cccc(C(F)(F)F)c3)o2)n1	21.4*	66.1	99.7	44.9	47.9
Cc1ccc(-c2csc(NC(=O)C3=NN(c4ccccc4)C(=O)CC3)n2)cc1	nt	nt	nt	35.2	41.4
CCNC(=S)N/N=C(\C)c1cccc([N+](=O)[O-])c1	nt	nt	nt	102.9	107.2
CN1C=CC2=C(C#N)C(N)C(C#N)(C#N)[C@H](c3ccccc3)[C@H]2C1 (stereo partly drawn)	76.7	92.2	99.4	86.6	87.6
SMILES	H69AR inhibit	HUVEC inhibit	Lung fibro prol	PTEN del growth	HCT116 bCat-KO
COc1ccc2[nH]c(=O)c(CN(Cc3nnnn3Cc3ccco3)C3CCCCC3)cc2c1	38.2*	68.8	96.8	67.2	75.5
CCCc1nc2oc3c(NCCN(C)C)ncnc3c2c2c1CCCC2	8.9*	39.3	4.3*	1.8*	2.0*
COc1ccc(-c2cn3cccnc3n2)cc1F	nt	nt	nt	97.4	99.4
CCOC(=O)c1[nH]c2ccc(OCC)cc2c1CCCN1C(=O)c2ccccc2C1=O	nt	nt	nt	91.6	81.1
O=C1CN(C(=O)COc2cccc(F)c2)c2ccccc2N1	nt	nt	nt	90.6	96.4
Cc1nnc2sc(SCC(=O)Nc3nccs3)nn2c1=O	nt	nt	nt	100.4	95.3
O=S1(=O)Nc2c(ccc3cccnc23)-c2ccccc21	nt	nt	nt	2.3*	4.7*
O=C(Cn1cnc2ccccc21)Nc1cc(C(F)(F)F)ccc1N1CCOCC1	97.1	107.8	97.0	74.9	80.5
CCCCC1(Cc2cccc([N+](=O)[O-])c2)C(=O)N(c2ccccc2)N(c2ccccc2)C1=O	nt	nt	nt	11.7	14.0
Cc1cc(C(=O)Nc2sc3c(c2C#N)CCCC3)no1	26.7*	80.4	95.6	70.6	59.1
COc1cccc2sc(Nc3nnc(-c4ccc(F)cc4)o3)nc12	35.3*	2.9*	62.1	14.8	13.0
Cn1cc(SCC(=O)O)c2ccccc21	72.1	97.2	101.1	106.1	90.2
COCCCNc1ncnc2sc3c(c12)CCC(C)C3 (stereo not drawn)	39.0*	89.4	89.4	89.5	85.9
Cc1cc2c(cc(C(=O)OCC(=O)NCc3cccs3)n2C(C)C)o1	27.4*	53.2	69.0	18.2	12.0
CCn1cc(C(=O)NCc2ccc(Cl)cc2)c(=O)c2cc(S(=O)(=O)N3CCOCC3)ccc21	29.9*	86.1	90.2	63.3	67.5
CCN(CC)S(=O)(=O)c1ccc2nnn(OCC(=O)Nc3cccc(C#N)c3)c2c1	5.3*	95.1	99.3	82.0	83.7
CCCOC1OC(=O)c2c1ccc(OC)c2OC (stereo not drawn)	nt	nt	nt	107.9	104.0
CCOC(=O)/C=C1\NC(=O)C(C)S1 (stereo not drawn)	104.3	115.2	100.5	99.0	96.3
Cc1ccc2c(c1)c(=O)c1c3n2CCN(C(=O)CCl)C3CC1 (stereo not drawn)	1.5*	8.9*	2.0*	92.8	92.2
O=C(NCc1cccnc1)c1ccc(COc2ccccc2Br)o1	72.2	63.4	92.0	63.2	78.2
CCOC(=O)c1ccc(N2C(=O)C=CC2=O)cc1	1.9*	12.3*	4.3*	109.5	96.5
CCCc1nc2ccccc2c(C(=O)OCC(=O)Nc2cccc(S(=O)(=O)N3CCOCC3)c2)c1CC	34.8*	55.0	100.7	nt	61.8
CCOc1ccc(N(CC(=O)N/N=C/c2ccc(OC(C)C)cc2)S(C)(=O)=O)cc1	nt	nt	nt	85.7	91.8
COC(=O)c1ccc(C(=O)Nc2ccc(N)cc2N)cc1	1.9*	97.6	101.0	96.1	91.2
COc1ccc(-c2nnc(SCc3nnc(-c4ccccc4)o3)n2-c2ccccc2)cc1	2.6*	41.5	85.2	76.8	75.6
O=C1c2ccccc2C(=O)N1CCCCN(C(=O)c1cc([N+](=O)[O-])ccc1Cl)c1ccc(Cl)cc1	nt	nt	nt	67.2	75.7
COC(=O)c1nc(NC2=NCCCCC2)n[nH]1	39.2*	94.2	nt	106.7	113.7
O=C(CSC1=N/C(=C/c2ccc(Cl)c(Cl)c2)C(=O)N1c1ccccc1F)NC1CC1	nt	nt	nt	77.8	68.0

Source: PubChem BioAssay
